# Published values pooled from the literature.
# Each line is one published result; the experiments were not run side by side.
# Target: Dual specificity protein kinase TTK (TTK, Homo sapiens, UniProt P33981)
# One construct used (P33981 1-857): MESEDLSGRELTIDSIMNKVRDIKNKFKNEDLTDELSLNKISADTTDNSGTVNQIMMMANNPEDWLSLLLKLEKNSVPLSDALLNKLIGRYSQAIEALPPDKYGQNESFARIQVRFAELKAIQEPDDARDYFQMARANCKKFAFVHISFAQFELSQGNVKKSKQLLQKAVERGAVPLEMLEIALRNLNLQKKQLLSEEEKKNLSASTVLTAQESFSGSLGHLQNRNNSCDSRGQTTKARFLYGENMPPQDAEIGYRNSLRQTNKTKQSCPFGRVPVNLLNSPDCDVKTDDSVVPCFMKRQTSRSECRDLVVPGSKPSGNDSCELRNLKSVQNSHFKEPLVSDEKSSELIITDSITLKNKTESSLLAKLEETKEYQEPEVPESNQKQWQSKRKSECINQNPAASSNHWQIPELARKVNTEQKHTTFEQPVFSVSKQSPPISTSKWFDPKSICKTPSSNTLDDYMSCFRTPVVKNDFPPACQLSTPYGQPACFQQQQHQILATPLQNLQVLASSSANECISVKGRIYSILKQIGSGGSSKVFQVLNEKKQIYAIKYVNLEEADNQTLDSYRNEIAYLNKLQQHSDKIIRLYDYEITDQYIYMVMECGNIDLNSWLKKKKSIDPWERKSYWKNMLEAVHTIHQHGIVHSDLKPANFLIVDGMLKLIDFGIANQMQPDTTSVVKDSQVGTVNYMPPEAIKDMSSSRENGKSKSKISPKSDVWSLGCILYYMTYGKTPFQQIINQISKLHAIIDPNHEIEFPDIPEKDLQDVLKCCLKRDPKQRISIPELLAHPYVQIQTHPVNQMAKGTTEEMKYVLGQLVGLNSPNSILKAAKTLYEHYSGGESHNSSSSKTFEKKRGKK
Structure (SMILES),assay,setting,remaining binding [%]
N[C@H]1CCN(c2nccc(-c3cnn4ncccc34)n2)C1,binding,1 µM,93
N#CC1(c2ccccn2)CCN(Cc2cc(C(=O)N3CCCC3)c(=O)n3ccccc23)CC1,"cell-free assay, competition with immobilised ligand",1 µM,98
O=C(NCCCN1CCOCC1)c1ccc(Nc2nccc(-c3cc4ccccc4s3)n2)cc1,"binding, competition with immobilised ligand",1 µM,72
C[C@H]1CCN(c2nccc(-c3cnn4ncccc34)n2)C1,binding,1 µM,34
CSc1cccnc1N1CCN(Cc2nc3ccccc3[nH]2)CC1,"cell-free assay, competition with immobilised ligand",1 µM,98
CN(C)c1nccc(-c2cnn3ncccc23)n1,binding,1 µM,100
NS(=O)(=O)c1cc(NC(=O)Cc2ccccc2)ccc1Oc1cccc(Cl)c1,"cell-free assay, competition with immobilised ligand",1 µM,91
Nc1ncc2c(n1)-c1c([nH]c3ccc(C#CC4CC4)cc13)CCCC2,"binding, competition with immobilised ligand",1 µM,100
C=CC(=O)N1CCC(C(=O)NCC(=O)N2CCN(c3nc(-c4cnc(N)nc4C(F)F)nc(N4CCOCC4)n3)CC2)CC1,"binding, competition with immobilised ligand",1 µM,92
CN(C)c1ncc(F)c(-c2cnn3ncccc23)n1,binding,1 µM,66
O=C(NCC1CCOCC1)c1n[nH]cc1NC(=O)c1c(F)cccc1F,"binding, competition with immobilised ligand",1 µM,84
O=C(N[C@H]1CCCCC/C=C\C2C[C@@]2(C(=O)O)NC(=O)[C@@H]2C[C@@H](Oc3ccncc3)CN2C1=O)OC1CCCC1 (stereo partly drawn),"binding, competition with immobilised ligand",1 µM,79
COc1ncc2cc3ccccc3nc2c1C#N,"cell-free assay, competition with immobilised ligand",5 µM,85
C[C@@H](c1ccc(-n2cnc3c(N)ncnc32)cc1)N1CCc2nn(C)c(Cc3ccccc3)c2C1=O,"binding, competition with immobilised ligand",0.1 µM,85
O=C(c1ccc(Nc2ncc(Cl)c(-c3cc4ccccc4s3)n2)cc1)N1CCC(N2CCCC2)CC1,"binding, competition with immobilised ligand",1 µM,41
c1cncc(-c2cccc(Nc3nccc(NC4CCCCC4)n3)c2)c1,"binding, competition with immobilised ligand",10 µM,30
c1cnn2ncc(-c3ccnc(N4CCC45COC5)n3)c2c1,binding,1 µM,61
CCC(=O)N[C@H]1CC[C@@H](C(=O)N(C)c2ccc(-c3nc4ccccc4o3)cc2)C1,"cell-free assay, competition with immobilised ligand",1 µM,100
CNC(=O)[C@@H]1CC[C@@H](n2c(-c3ccc4cnccc4c3)nc3ccc(C(=O)NCc4cccc(C(N)=O)c4)cc32)C1,"binding, competition with immobilised ligand",1 µM,100
O=C(c1ccc(Nc2nccc(-c3cc4ccccc4s3)n2)cc1)N1CCC(N2CCCC2)CC1,"binding, competition with immobilised ligand",1 µM,57
CO[C@@H](C)c1c(Nc2ccc([C@H](N(C)C(=O)C3CCS(=O)(=O)CC3)C(F)(F)F)cc2)cnc2cc(Cl)nn12,"cell-free assay, competition with immobilised ligand",1 µM,77
